In brackets after ≈: the same amount, converted by molar mass.
System: Candida parapsilosis
Assay: Antifungal activity against Candida parapsilosis ATCC 22019 at 35 degC after 48 hrs by broth microdilution test
Assay type: functional
Details: Lodderomyces parapsilosis, ATCC 22019, 48 h; read-out: MFC
Summary of the method: (§1)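 Broth microdilution per NCCLS M27-A2. Stocks in 100% DMSO, diluted in RPMI 1640 with 0.165 M MOPS at pH 7.0; final range 0.25–128 µg/mL. Inoculum 1000–5000 cells/mL from SDA subcultures. […] C. parapsilosis ATCC22019 served as QC strain.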

Compound | MFC [µg/mL]
Clc1ccc(C(CCn2ccnc2)OCc2ccc(Cl)cc2Cl)cc1 (centres undefined) | 32 (≈ 80.9 µM)
CCc1ccc(OC(CCn2ccnc2)c2ccc(Cl)cc2)cc1 (centres undefined) | 16 (≈ 46.9 µM)
C[C@@H](c1ncncc1F)[C@](O)(Cn1cncn1)c1ccc(F)cc1F [VORICONAZOLE] | 0.125 (≈ 0.358 µM)
Clc1ccc(C(OCCn2ccnc2)c2ccccc2)c(Cl)c1.O=[N+]([O-])O (centres undefined) | 32
Cc1ccc(C(CCn2ccnc2)Oc2ccc(C)cc2Cl)cc1 (centres undefined) | 8 (≈ 23.5 µM)

Same assay, conditions: Lodderomyces parapsilosis, ATCC 22019, 48 h; read-out: MIC

MIC [µg/mL] | Compound
4 (≈ 10.1 µM) | Clc1ccc(C(CCn2ccnc2)OCc2ccc(Cl)cc2Cl)cc1 (centres undefined)
8 (≈ 23.5 µM) | CCc1ccc(OC(CCn2ccnc2)c2ccc(Cl)cc2)cc1 (centres undefined)
16 | Clc1ccc(C(OCCn2ccnc2)c2ccccc2)c(Cl)c1.O=[N+]([O-])O (centres undefined)
4 (≈ 11.7 µM) | Cc1ccc(C(CCn2ccnc2)Oc2ccc(C)cc2Cl)cc1 (centres undefined)

Compound | MIC [µg/mL]
C[C@@H](c1ncncc1F)[C@](O)(Cn1cncn1)c1ccc(F)cc1F [VORICONAZOLE] | 0.015 (≈ 0.0429 µM)

System: Arthrodermataceae
Assay: Antifungal activity against dermatophytes at 28 degC after 5 days by broth microdilution test
Details: not given

Compound | MFC90 [µg/mL]
Clc1ccc(C(CCn2ccnc2)OCc2ccc(Cl)cc2Cl)cc1 (centres undefined) | 16 (≈ 40.4 µM)
C[C@@H](c1ncncc1F)[C@](O)(Cn1cncn1)c1ccc(F)cc1F [VORICONAZOLE] | 1 (≈ 2.86 µM)
Clc1ccc(C(OCCn2ccnc2)c2ccccc2)c(Cl)c1.O=[N+]([O-])O (centres undefined) | 8

Same assay, conditions: Arthrodermataceae

Compound | MFC [µg/mL]
Clc1ccc(C(CCn2ccnc2)OCc2ccc(Cl)cc2Cl)cc1 (centres undefined) | 17.3 (≈ 43.7 µM)
C[C@@H](c1ncncc1F)[C@](O)(Cn1cncn1)c1ccc(F)cc1F [VORICONAZOLE] | 0.9 (≈ 2.58 µM)
Clc1ccc(C(OCCn2ccnc2)c2ccccc2)c(Cl)c1.O=[N+]([O-])O (centres undefined) | 7.5

System: Candida albicans
Assay: Antifungal activity against fluconazole-resistant Candida albicans isolated from oropharyngeal or vaginal disease patient after 48 hrs by broth microdilution test
Assay type: functional
Details: not given

Compound | MIC [µg/mL]
C[C@@H](c1ncncc1F)[C@](O)(Cn1cncn1)c1ccc(F)cc1F [VORICONAZOLE] | 16 (≈ 45.8 µM)

System: Arthrodermataceae
Assay: Antifungal activity against dermatophytes at 28 degC after 7 days by broth microdilution test
Assay type: functional
Details: 168 h
Summary of the method: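 Ten clinical isolates (two M. canis, five M. gypseum, three T. mentagrophytes) tested by NCCLS M38-A broth microdilution in MOPS-buffered RPMI 1640, pH 7.0, over 0.25–128 µg/mL. Conidial/hyphal suspension from PDA slants (28 °C, 7 days) adjusted to 65–70% transmittance at OD530, then diluted 1:50.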

MIC [µg/mL] | MIC50 [µg/mL] | MIC90 [µg/mL] | Compound
7 (≈ 17.7 µM) | 8 (≈ 20.2 µM) | 8 (≈ 20.2 µM) | Clc1ccc(C(CCn2ccnc2)OCc2ccc(Cl)cc2Cl)cc1 (centres undefined)
7 | 8 | 8 | Clc1ccc(C(OCCn2ccnc2)c2ccccc2)c(Cl)c1.O=[N+]([O-])O (centres undefined)

Compound | MIC [µg/mL] | MIC50 [µg/mL] | MIC90 [µg/mL]
C[C@@H](c1ncncc1F)[C@](O)(Cn1cncn1)c1ccc(F)cc1F [VORICONAZOLE] | 0.03 (≈ 0.0859 µM) | 0.016 (≈ 0.0458 µM) | 0.06 (≈ 0.172 µM)

System: Candida albicans
Assay: Antifungal activity against Candida albicans ATCC 10261 at 35 degC after 48 to 96 hrs by broth microdilution test
Assay type: functional
Details: not given
Summary of the method: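 Minimal fungicidal concentration for Candida. […] MFC is the lowest concentration allowing fewer than two colonies (99% killing).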

Compound | MFC50 [µg/mL] | MFC90 [µg/mL]
Clc1ccc(C(CCn2ccnc2)OCc2ccc(Cl)cc2Cl)cc1 (centres undefined) | 64 (≈ 162 µM) | 64 (≈ 162 µM)
CCc1ccc(OC(CCn2ccnc2)c2ccc(Cl)cc2)cc1 (centres undefined) | 8 (≈ 23.5 µM) | 16 (≈ 46.9 µM)
C[C@@H](c1ncncc1F)[C@](O)(Cn1cncn1)c1ccc(F)cc1F [VORICONAZOLE] | >16 | >16
Clc1ccc(C(OCCn2ccnc2)c2ccccc2)c(Cl)c1.O=[N+]([O-])O (centres undefined) | 128 | >256
Cc1ccc(C(CCn2ccnc2)Oc2ccc(C)cc2Cl)cc1 (centres undefined) | 32 (≈ 93.9 µM) | 32 (≈ 93.9 µM)

Same assay, conditions: Candida albicans, ATCC 10261; read-out: MFC

Compound | MFC [µg/mL]
Clc1ccc(C(CCn2ccnc2)OCc2ccc(Cl)cc2Cl)cc1 (centres undefined) | 62 (≈ 157 µM)
CCc1ccc(OC(CCn2ccnc2)c2ccc(Cl)cc2)cc1 (centres undefined) | 12.5 (≈ 36.7 µM)
C[C@@H](c1ncncc1F)[C@](O)(Cn1cncn1)c1ccc(F)cc1F [VORICONAZOLE] | 26 (≈ 74.4 µM)
Clc1ccc(C(OCCn2ccnc2)c2ccccc2)c(Cl)c1.O=[N+]([O-])O (centres undefined) | 158
Cc1ccc(C(CCn2ccnc2)Oc2ccc(C)cc2Cl)cc1 (centres undefined) | 24 (≈ 70.4 µM)

System: Candida albicans
Assay: Antifungal activity against Candida albicans ATCC 10261 at 35 degC after 48 hrs by broth microdilution test
Assay type: functional
Details: Candida albicans, ATCC 10261, 48 h; read-out: MIC
Summary of the method: as §1

MIC [µg/mL] | Compound
60.2 (≈ 152 µM) | Clc1ccc(C(CCn2ccnc2)OCc2ccc(Cl)cc2Cl)cc1 (centres undefined)
6.5 (≈ 19.1 µM) | CCc1ccc(OC(CCn2ccnc2)c2ccc(Cl)cc2)cc1 (centres undefined)
46.1 | Clc1ccc(C(OCCn2ccnc2)c2ccccc2)c(Cl)c1.O=[N+]([O-])O (centres undefined)
6.5 (≈ 19.1 µM) | Cc1ccc(C(CCn2ccnc2)Oc2ccc(C)cc2Cl)cc1 (centres undefined)

Compound | MIC [µg/mL]
C[C@@H](c1ncncc1F)[C@](O)(Cn1cncn1)c1ccc(F)cc1F [VORICONAZOLE] | 0.89 (≈ 2.55 µM)

Same assay, conditions: Candida albicans, ATCC 10261, 48 h; read-out: MIC50

MIC50 [µg/mL] | Compound
64 (≈ 162 µM) | Clc1ccc(C(CCn2ccnc2)OCc2ccc(Cl)cc2Cl)cc1 (centres undefined)
8 (≈ 23.5 µM) | CCc1ccc(OC(CCn2ccnc2)c2ccc(Cl)cc2)cc1 (centres undefined)
32 | Clc1ccc(C(OCCn2ccnc2)c2ccccc2)c(Cl)c1.O=[N+]([O-])O (centres undefined)
8 (≈ 23.5 µM) | Cc1ccc(C(CCn2ccnc2)Oc2ccc(C)cc2Cl)cc1 (centres undefined)

Compound | MIC50 [µg/mL]
C[C@@H](c1ncncc1F)[C@](O)(Cn1cncn1)c1ccc(F)cc1F [VORICONAZOLE] | 0.25 (≈ 0.716 µM)

Same assay, conditions: Candida albicans, ATCC 10261, 48 h; read-out: MIC90

MIC90 [µg/mL] | Compound
64 (≈ 162 µM) | Clc1ccc(C(CCn2ccnc2)OCc2ccc(Cl)cc2Cl)cc1 (centres undefined)
8 (≈ 23.5 µM) | CCc1ccc(OC(CCn2ccnc2)c2ccc(Cl)cc2)cc1 (centres undefined)
64 | Clc1ccc(C(OCCn2ccnc2)c2ccccc2)c(Cl)c1.O=[N+]([O-])O (centres undefined)
8 (≈ 23.5 µM) | Cc1ccc(C(CCn2ccnc2)Oc2ccc(C)cc2Cl)cc1 (centres undefined)

Compound | MIC90 [µg/mL]
C[C@@H](c1ncncc1F)[C@](O)(Cn1cncn1)c1ccc(F)cc1F [VORICONAZOLE] | > 1

System: Arthrodermataceae
Assay: Antifungal activity against dermatophytes at 28 degC after 48 to 96 hrs by broth microdilution test
Details: not given

Compound | MFC50 [µg/mL]
Clc1ccc(C(CCn2ccnc2)OCc2ccc(Cl)cc2Cl)cc1 (centres undefined) | 16 (≈ 40.4 µM)
C[C@@H](c1ncncc1F)[C@](O)(Cn1cncn1)c1ccc(F)cc1F [VORICONAZOLE] | 1 (≈ 2.86 µM)
Clc1ccc(C(OCCn2ccnc2)c2ccccc2)c(Cl)c1.O=[N+]([O-])O (centres undefined) | 8

System: not listed separately
Assay: Cytotoxicity against human U937 cells assessed as reduction of cell viability after 24 hrs by MTT assay
Assay type: cell-based, U-937
Details: not given
Summary of the method: (§2)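 U937 and K562 cells, from ATCC, plated at 5 × 10^4/mL in phenol-red-free RPMI-1640 with 20% FBS and penicillin/streptomycin. Compounds added 2 h later at 25–100 µg/mL, then 24 h at 37 °C. MTT at 1 mg/mL for 3 h, formazan dissolved in isopropanol with 0.1 N HCl, absorbance read at 570 nm. CC50 is the concentration reducing viability by 50% versus the drug-free control.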

Compound | CC50 at 24 h [µM]
CCc1ccc(OC(CCn2ccnc2)c2ccc(Cl)cc2)cc1 (centres undefined) | 265
Cc1ccc(C(CCn2ccnc2)Oc2ccc(C)cc2Cl)cc1 (centres undefined) | 151

System: not listed separately
Assay: Cytotoxicity against human K562 cells after assessed as reduction of cell viability 24 hrs by MTT assay
Assay type: cell-based
Details: not given
Summary of the method: as §2

Compound | CC50 at 24 h [µM]
CCc1ccc(OC(CCn2ccnc2)c2ccc(Cl)cc2)cc1 (centres undefined) | 185
Cc1ccc(C(CCn2ccnc2)Oc2ccc(C)cc2Cl)cc1 (centres undefined) | 123

System: Candida albicans
Assay: Antifungal activity against fluconazole-sensitive Candida albicans Fe40 at 35 degC after 48 hrs by broth microdilution test
Assay type: functional
Details: not given
Summary of the method: as §1

Compound | MIC [µg/mL]
C[C@@H](c1ncncc1F)[C@](O)(Cn1cncn1)c1ccc(F)cc1F [VORICONAZOLE] | 0.016 (≈ 0.0458 µM)
